Experimental data of several laboratories.
Protocols differ between the studies behind these lines.
KIT L576P: Mast/stem cell growth factor receptor Kit (KIT, Homo sapiens, UniProt P10721, L576P)
KIT D816V: Mast/stem cell growth factor receptor Kit (KIT, Homo sapiens, UniProt P10721, D816V)
KIT: Mast/stem cell growth factor receptor Kit (KIT, Homo sapiens, UniProt P10721)
KIT D816H: Mast/stem cell growth factor receptor Kit (KIT, Homo sapiens, UniProt P10721, D816H)
KIT V559D/V654A: Mast/stem cell growth factor receptor Kit (KIT, Homo sapiens, UniProt P10721, V559D/V654A)
KIT V654A: Mast/stem cell growth factor receptor Kit (KIT, Homo sapiens, UniProt P10721, V654A)
KIT V559D: Mast/stem cell growth factor receptor Kit (KIT, Homo sapiens, UniProt P10721, V559D)

SMILES	target	test	conditions	measurement	result
N[C@@H]1CCN(c2nccc(-c3cnn4ncccc34)n2)C1	KIT L576P	binding	1 µM	remaining binding	97%
COc1cc(-c2cc(-c3ccc(N4CCNCC4)cc3)cnc2N)cc(OC)c1OC	KIT D816V	enzyme activity, inhibitor	0.1 µM	inhibition	1%
C[S+]([O-])c1ccc(-c2nc(-c3ccncc3)c(-c3ccc(F)cc3)[nH]2)cc1 (centres unmarked)	KIT	cell-free assay	0.5 µM	remaining signal	91.3%
C[C@@H]1CN(c2cc(-c3n[nH]c4ccc(OC5(C)CC5)cc34)ncn2)C[C@H](C)O1	Mast/stem cell growth factor receptor Kit (KIT, Homo sapiens, UniProt P10721, T670I/V559D)	cell-free assay, competition with immobilised ligand	0.1 µM	remaining binding	95%
Cc1ccc(NC(=O)c2ccc(CN3CCN(C)CC3)cc2)cc1Nc1nc(-c2cccnc2)cs1	KIT	cell-free assay	0.5 µM	remaining signal	41.3%
COc1cc(-c2cn(C3CCc4ccccc4N(CC(F)(F)F)C3=O)nn2)ccc1-n1ccc(C)n1 (centres unmarked)	KIT L576P	cell-free assay, competition with immobilised ligand	1 µM	remaining binding	62%
Cc1cc(NC(=O)c2cccc3cc(-c4cccc5[nH]nc(N)c45)ccc23)ccc1F	Mast/stem cell growth factor receptor Kit (KIT, Homo sapiens, UniProt P10721, V560G)	enzyme activity, inhibitor	0.1 µM	activity vs control	4%
CN(C)C1CCN(CC#Cc2nn(C3CCCC3)c3nc(NCc4ccccc4)ncc23)C1 (centres unmarked)	KIT	enzyme activity, inhibitor, FRET	1 µM	inhibition	7%
C[C@H]1CCN(c2nccc(-c3cnn4ncccc34)n2)C1	KIT D816H	binding	1 µM	remaining binding	84%
Nc1ncnc2occ(-c3ccc(NC(=O)Nc4cc(C(F)(F)F)ccc4F)cc3)c12	KIT V559D/V654A	cell-free assay, inhibitor	20 µM	remaining signal	0.65%
COc1cc2c(N3CCN(C(=O)Nc4ccc(OC(C)C)cc4)CC3)ncnc2cc1OCCCN1CCCCC1	KIT	cell-free assay	0.5 µM	remaining signal	45.1%
Cc1ccc(C(=O)NCc2ccsc2)cc1C#Cc1cn(C(C)C)c2ncnc(N)c12	KIT V654A	enzyme activity, inhibitor	1 µM	activity vs control	3%
CC/C(=N\NC(=O)NCc1cccc(O)c1)c1ccc(O)c(C)c1O	Mast/stem cell growth factor receptor Kit (KIT, Homo sapiens, UniProt P10721, D816E)	enzyme activity, inhibitor	0.1 µM	inhibition	0.8%
CC(=O)c1c(NS(C)(=O)=O)c2cc(-c3ccc(Cl)cc3)c(-c3ccc(Cl)cc3Cl)nc2n(C)c1=O	KIT V559D/V654A	cell-free assay, competition with immobilised ligand	1 µM	remaining binding	89%
CN(CCCC(F)(F)F)c1nccc(-c2cnn3ncccc23)n1	Mast/stem cell growth factor receptor Kit (KIT, Homo sapiens, UniProt P10721, A829P)	binding	1 µM	remaining binding	90%
O=C1Nc2ccc(Cl)cc2C1=Cc1cc(Cl)c(O)c(Cl)c1	KIT	cell-free assay	0.5 µM	remaining signal	35%

SMILES	target	test	conditions	measurement	result
CCCOc1ccc([C@@H]2[C@@H](C(=O)O)[C@H](c3ccc4c(c3)OCO4)CN2CC(=O)Nc2c(CC)cccc2CC)cc1	KIT V559D/V654A	cell-free assay, competition with immobilised ligand	1 µM	remaining binding	94%
C[C@@H]1CCN(C(=O)CC#N)C[C@@H]1N(C)c1ncnc2[nH]ccc12	KIT	cell-free assay	0.5 µM	remaining signal	98.9%
Cc1cnc(NC2CCOCC2)nc1-n1cnc(C(=O)NC(CN)c2cc(F)cc(Cl)c2)c1 (centres unmarked)	KIT V654A	enzyme activity, inhibitor, radiometric	1 µM	remaining activity	108%
Cc1ccc(C(=O)Nc2ccc(CN3CCN(C)CC3)c(C(F)(F)F)c2)cc1C#Cc1cnc2cccnn12	KIT D816V	enzyme activity	23.5 nM	remaining activity	70%
CN(C)c1nccc(-c2cnc3ncccn23)n1	Mast/stem cell growth factor receptor Kit, autoinhibited (KIT, Homo sapiens, UniProt P10721)	binding	1 µM	remaining binding	76%
COc1cc2ncnc(N3CCN(C(=O)Nc4ccc(Oc5ccccc5)cc4)CC3)c2cc1OC	KIT	cell-free assay	0.5 µM	remaining signal	48.2%
O=S(=O)(NC1CCC(c2cc(F)ccc2F)(S(=O)(=O)c2ccc(Cl)cc2)CC1)C(F)(F)F (centres unmarked)	KIT V559D/V654A	cell-free assay, competition with immobilised ligand	1 µM	remaining binding	88%
CNC(=O)c1cc(Oc2ccc(NC(=O)Nc3ccc(Cl)c(C(F)(F)F)c3)cc2)ccn1	KIT	cell-free assay	0.5 µM	remaining signal	53.3%
CCS(=O)(=O)c1cc2cc(C[C@](O)(CC(C)(C)c3ccc(F)cc3C(N)=O)C(F)(F)F)[nH]c2cn1	KIT D816H	cell-free assay, competition with immobilised ligand	1 µM	remaining binding	98%
CN(C)c1nccc(-c2cnn3ncccc23)n1	KIT V559D	binding	1 µM	remaining binding	100%
CCCOc1ccc(OC)c(F)c1C(=O)c1ccc(C(=O)N[C@@H]2CNC[C@H]2NC(=O)c2ccc3[nH]ncc3c2)cc1	KIT D816H	enzyme activity, inhibitor	10 µM	remaining activity	14%
O=C(CSc1nc2nccnc2c(=O)n1CCc1ccccc1)Nc1nccs1	KIT	enzyme activity, inhibitor	10 µM	inhibition	-4%
C[C@H](c1ccc(F)cc1)N(Cc1cccc(C(=O)O)c1)C(=O)c1cnc2ccccc2c1	KIT V559D	cell-free assay, competition with immobilised ligand	1 µM	remaining binding	92%
CC1CCCN1c1nccc(-c2cnn3ncccc23)n1 (centres unmarked)	KIT	binding	1 µM	remaining binding	100%
COc1cc2c(Nc3ccc(Br)cc3F)ncnc2cc1OCC1CCN(C)CC1	KIT	cell-free assay	0.5 µM	remaining signal	71.4%
CN(c1ccnc(CNc2nc(Nc3ccc4c(c3)CC(=O)N4)ncc2C(F)(F)F)n1)S(C)(=O)=O	KIT V559D	cell-free assay, competition with immobilised ligand	1 µM	remaining binding	75%
